# Test results as given in the M2OR odorant receptor database.
# Changes are numbered by the printed parent chain.
# How the values were obtained:
# Details in all cases: stereoisomer not certain
# [1] = molecular target: T1, OR2A7 (Homo sapiens) (UniProt Q96R45)
# T1 sequence (whole entry): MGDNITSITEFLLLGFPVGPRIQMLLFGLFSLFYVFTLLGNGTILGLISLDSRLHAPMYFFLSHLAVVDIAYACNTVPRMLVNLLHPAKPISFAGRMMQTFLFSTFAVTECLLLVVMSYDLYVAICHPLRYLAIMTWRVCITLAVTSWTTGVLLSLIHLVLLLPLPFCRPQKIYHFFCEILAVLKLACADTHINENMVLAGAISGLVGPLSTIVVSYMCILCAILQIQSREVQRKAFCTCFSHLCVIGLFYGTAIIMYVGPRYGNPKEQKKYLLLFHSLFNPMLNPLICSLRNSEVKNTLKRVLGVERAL
# Summary of the method: (§1)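 Assay methods differ from source to source, frequently being transient luciferase assays in mammalian cell lines. For each receptor–molecule pair, the label responsive (active) applies when the original authors judged the measured signal statistically different from baseline, and non-responsive (inactive) applies otherwise.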
# [2] = system: T2, OR2A1 T73A R74C S168C
# T2 sequence (whole entry): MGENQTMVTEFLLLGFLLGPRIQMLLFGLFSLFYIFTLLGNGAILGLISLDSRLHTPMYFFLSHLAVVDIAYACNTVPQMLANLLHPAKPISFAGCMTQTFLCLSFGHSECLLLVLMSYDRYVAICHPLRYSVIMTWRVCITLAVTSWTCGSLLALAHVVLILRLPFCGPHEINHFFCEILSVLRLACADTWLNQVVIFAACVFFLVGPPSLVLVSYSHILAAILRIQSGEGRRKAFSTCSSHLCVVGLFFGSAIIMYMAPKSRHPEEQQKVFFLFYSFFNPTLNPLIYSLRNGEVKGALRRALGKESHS
# Summary of the method: as §1
# [3] = molecular target: T3, OR2A12 (Homo sapiens) (UniProt Q8NGT7)
# T3 sequence (whole entry): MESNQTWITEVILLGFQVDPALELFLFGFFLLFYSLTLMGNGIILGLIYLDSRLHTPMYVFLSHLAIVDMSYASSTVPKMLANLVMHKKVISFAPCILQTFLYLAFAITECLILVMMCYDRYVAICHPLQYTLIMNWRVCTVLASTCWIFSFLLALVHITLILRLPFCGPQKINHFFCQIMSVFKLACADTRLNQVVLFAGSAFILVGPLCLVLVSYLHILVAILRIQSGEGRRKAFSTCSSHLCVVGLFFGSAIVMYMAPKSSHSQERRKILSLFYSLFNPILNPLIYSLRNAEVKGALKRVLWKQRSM
# Summary of the method: as §1
# [4] = molecular target: T4, OR2A14 (Homo sapiens) (UniProt Q96R47)
# T4 sequence (whole entry): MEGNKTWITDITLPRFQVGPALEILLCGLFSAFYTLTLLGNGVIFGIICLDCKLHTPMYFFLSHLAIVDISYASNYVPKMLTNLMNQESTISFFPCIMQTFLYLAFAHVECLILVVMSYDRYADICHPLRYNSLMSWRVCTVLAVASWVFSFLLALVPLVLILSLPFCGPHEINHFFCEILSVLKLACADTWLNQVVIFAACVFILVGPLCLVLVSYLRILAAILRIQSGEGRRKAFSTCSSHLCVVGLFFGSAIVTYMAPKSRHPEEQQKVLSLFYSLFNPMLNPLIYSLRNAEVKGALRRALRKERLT
# Summary of the method: as §1
# [5] = molecular target: T5, OR2A2 (Homo sapiens) (UniProt Q6IF42)
# T5 sequence (whole entry): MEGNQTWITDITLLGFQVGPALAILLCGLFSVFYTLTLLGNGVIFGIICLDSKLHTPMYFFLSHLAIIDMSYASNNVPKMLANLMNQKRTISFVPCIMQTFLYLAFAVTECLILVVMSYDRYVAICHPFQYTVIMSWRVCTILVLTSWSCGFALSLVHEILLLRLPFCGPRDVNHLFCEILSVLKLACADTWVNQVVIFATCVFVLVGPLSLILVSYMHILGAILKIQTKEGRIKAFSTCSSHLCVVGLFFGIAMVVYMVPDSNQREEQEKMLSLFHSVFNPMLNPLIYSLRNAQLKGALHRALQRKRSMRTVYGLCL
# Summary of the method: as §1
# [6] = molecular target: T6, OR2A25 (Homo sapiens) (UniProt A4D2G3)
# T6 sequence (whole entry): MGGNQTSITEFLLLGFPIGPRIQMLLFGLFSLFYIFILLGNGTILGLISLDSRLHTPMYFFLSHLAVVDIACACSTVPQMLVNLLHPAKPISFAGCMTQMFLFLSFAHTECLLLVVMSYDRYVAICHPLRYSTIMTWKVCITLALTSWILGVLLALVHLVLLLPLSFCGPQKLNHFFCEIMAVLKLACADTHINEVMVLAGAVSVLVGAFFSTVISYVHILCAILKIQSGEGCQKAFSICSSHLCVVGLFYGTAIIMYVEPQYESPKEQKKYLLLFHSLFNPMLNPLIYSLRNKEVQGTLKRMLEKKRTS
# Summary of the method: as §1
# [7] = system: T7, OR2A2
# T7 sequence (whole entry): T5 sequence (whole entry) with F280L
# Summary of the method: as §1
# [8] = molecular target: T8, OR2A4 (Homo sapiens) (UniProt O95047)
# T8 sequence (whole entry): T1 sequence (whole entry) with T9R, C238R, F250V
# Summary of the method: as §1
# [9] = molecular target: T9, OR2A5 (Homo sapiens) (UniProt Q96R48)
# T9 sequence (whole entry): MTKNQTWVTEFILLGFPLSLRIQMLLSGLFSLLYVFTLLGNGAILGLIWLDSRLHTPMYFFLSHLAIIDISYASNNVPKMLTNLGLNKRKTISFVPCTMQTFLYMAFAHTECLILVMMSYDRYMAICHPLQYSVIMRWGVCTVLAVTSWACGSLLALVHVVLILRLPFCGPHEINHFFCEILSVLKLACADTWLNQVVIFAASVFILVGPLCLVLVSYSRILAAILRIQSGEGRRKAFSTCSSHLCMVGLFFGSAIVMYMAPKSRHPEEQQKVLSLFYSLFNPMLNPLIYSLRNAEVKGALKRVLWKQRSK
# Summary of the method: as §1
# [10] = system: T10, OR2A5 I126V A202S A255T
# T10 sequence (whole entry): T9 sequence (whole entry) with I126V, A202S, A255T
# Summary of the method: as §1
# [11] = system: T11, OR2A7
# T11 sequence (whole entry): T1 sequence (whole entry) with T9R
# Summary of the method: as §1
# [12] = molecular target: T12, OR2AE1 (Homo sapiens) (UniProt Q8NHA4)
# T12 sequence (whole entry): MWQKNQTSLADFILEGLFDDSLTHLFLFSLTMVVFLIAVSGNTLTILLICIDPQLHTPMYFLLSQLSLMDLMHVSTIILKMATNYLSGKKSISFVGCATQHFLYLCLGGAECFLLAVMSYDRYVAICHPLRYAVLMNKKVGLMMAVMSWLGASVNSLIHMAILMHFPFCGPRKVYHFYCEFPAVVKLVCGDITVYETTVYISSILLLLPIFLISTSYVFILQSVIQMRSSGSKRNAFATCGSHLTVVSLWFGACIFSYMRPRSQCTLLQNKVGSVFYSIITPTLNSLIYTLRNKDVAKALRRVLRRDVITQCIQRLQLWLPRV
# Summary of the method: as §1
# [13] = molecular target: T13, OR2AG1 (Homo sapiens) (UniProt Q9H205)
# T13 sequence (whole entry): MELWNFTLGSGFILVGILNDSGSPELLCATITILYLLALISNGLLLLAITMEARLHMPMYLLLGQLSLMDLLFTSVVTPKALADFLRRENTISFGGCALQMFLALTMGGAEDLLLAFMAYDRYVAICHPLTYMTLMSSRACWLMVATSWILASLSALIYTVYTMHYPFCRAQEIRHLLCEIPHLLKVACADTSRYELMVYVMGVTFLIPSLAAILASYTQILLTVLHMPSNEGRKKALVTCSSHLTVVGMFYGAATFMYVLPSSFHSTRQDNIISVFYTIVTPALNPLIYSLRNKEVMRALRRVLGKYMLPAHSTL
# Summary of the method: as §1
# [14] = molecular target: T14, OR2AG2 (Homo sapiens) (UniProt A6NM03)
# T14 sequence (whole entry): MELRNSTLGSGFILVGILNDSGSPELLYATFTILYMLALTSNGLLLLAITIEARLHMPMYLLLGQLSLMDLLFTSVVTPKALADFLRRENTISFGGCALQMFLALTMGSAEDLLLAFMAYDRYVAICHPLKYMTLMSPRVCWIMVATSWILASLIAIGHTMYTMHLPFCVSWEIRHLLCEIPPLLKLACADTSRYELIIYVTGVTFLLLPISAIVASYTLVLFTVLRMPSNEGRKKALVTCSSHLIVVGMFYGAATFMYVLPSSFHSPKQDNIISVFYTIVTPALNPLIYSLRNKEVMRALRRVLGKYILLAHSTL
# Summary of the method: as §1
# [15] = molecular target: T15, OR2AK2 (Homo sapiens) (UniProt Q8NG84)
# T15 sequence (whole entry): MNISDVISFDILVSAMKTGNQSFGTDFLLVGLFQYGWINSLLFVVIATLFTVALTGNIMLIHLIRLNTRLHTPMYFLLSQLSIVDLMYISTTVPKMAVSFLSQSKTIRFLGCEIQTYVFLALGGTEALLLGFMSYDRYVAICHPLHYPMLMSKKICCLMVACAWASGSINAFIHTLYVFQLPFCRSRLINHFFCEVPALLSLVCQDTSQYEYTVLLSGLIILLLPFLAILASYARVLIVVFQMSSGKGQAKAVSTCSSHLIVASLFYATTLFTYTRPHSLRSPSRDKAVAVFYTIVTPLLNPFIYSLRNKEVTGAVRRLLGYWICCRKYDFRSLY
# Summary of the method: as §1
# [16] = molecular target: T16, OR2AP1 (Homo sapiens) (UniProt Q8NGE2)
# T16 sequence (whole entry): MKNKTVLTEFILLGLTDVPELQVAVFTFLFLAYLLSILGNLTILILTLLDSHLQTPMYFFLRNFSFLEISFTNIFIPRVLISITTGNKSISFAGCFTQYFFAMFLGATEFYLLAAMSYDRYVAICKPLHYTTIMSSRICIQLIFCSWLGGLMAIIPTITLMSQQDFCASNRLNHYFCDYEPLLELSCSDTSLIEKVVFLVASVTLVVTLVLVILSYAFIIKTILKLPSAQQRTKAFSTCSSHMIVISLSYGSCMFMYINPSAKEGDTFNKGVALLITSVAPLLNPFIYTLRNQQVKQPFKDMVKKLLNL
# Summary of the method: as §1
# [17] = molecular target: T17, OR2AT4 (Homo sapiens) (UniProt A6NND4)
# T17 sequence (whole entry): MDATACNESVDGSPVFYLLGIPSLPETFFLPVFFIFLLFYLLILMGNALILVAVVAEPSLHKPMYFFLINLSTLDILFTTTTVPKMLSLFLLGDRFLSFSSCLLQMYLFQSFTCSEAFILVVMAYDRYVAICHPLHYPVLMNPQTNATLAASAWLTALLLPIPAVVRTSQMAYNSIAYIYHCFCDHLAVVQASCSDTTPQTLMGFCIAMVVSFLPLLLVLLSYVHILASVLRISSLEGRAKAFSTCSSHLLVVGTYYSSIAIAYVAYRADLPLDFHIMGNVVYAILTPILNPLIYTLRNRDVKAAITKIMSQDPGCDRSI
# Summary of the method: as §1
# [18] = molecular target: T18, OR2B11 (Homo sapiens) (UniProt Q5JQS5)
# T18 sequence (whole entry): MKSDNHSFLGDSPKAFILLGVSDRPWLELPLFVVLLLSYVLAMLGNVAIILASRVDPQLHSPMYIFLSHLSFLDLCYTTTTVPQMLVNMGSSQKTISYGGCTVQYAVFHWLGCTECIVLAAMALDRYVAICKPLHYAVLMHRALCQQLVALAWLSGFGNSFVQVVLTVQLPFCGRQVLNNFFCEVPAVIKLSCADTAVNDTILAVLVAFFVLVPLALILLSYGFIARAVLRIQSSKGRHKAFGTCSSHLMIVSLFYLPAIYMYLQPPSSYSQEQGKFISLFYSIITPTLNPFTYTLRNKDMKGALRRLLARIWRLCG
# Summary of the method: as §1
# [19] = molecular target: T19, OR2B2 (Homo sapiens) (UniProt Q9GZK3)
# T19 sequence (whole entry): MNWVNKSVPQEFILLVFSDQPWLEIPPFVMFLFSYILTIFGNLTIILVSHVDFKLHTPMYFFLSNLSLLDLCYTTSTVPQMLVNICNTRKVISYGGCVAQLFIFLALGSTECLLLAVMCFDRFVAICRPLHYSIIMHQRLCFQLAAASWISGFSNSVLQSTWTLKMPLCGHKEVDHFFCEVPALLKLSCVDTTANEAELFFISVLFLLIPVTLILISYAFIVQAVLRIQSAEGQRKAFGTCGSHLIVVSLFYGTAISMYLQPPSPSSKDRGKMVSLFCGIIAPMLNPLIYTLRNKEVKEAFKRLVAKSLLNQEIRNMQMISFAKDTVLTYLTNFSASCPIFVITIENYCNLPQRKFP
# Summary of the method: as §1
Structure (SMILES),odorant receptor agonist call [1],odorant receptor agonist call [2],odorant receptor agonist call [3],odorant receptor agonist call [4],odorant receptor agonist call [5],odorant receptor agonist call [6],odorant receptor agonist call [7],odorant receptor agonist call [8],odorant receptor agonist call [9],odorant receptor agonist call [10],odorant receptor agonist call [11],odorant receptor agonist call [12],odorant receptor agonist call [13],odorant receptor agonist call [14],odorant receptor agonist call [15],odorant receptor agonist call [16],odorant receptor agonist call [17],odorant receptor agonist call [18],odorant receptor agonist call [19]
CCCCCCCCCCCCCCCCCC(=O)[O-].[H+],active,,,,,,,,,,,,,,,,,,
CC1=C(O)C(=O)OC1C (stereo not given),inactive,inactive,inactive,inactive,inactive,inactive,inactive,inactive,inactive,inactive,inactive,inactive,inactive,inactive,inactive,inactive,inactive,inactive,inactive
